The text below walks through data of ChEMBL document CHEMBL1145796, “Neuromuscular blocking activity and therapeutic potential of mixed-tetrahydroisoquinolinium halofumarates and halosuccinates in rhesus monkeys” (2003).

Common to all, as to type: functional, Cercopithecidae
The nature of assay [1]: Time from injection to peak inhibition of twitch response at the ED95 dose in male Rhesus monkey. The procedure, abridged:
(§1)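 Anesthetized, ventilated male rhesus monkeys received sequential iv bolus doses with extensor digitorum twitch recorded. Onset is injection to peak twitch inhibition. Duration is injection to 95% twitch recovery. Values at the ED95 were read from plots of onset or duration vs dose. Means ± SE across animals.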

Assay [2] can be described thus: Dose required for 95% suppression of the twitch response at the extensor digitorum in male Rhesus monkey. In outline: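 Adult male rhesus monkeys (8–15 kg) under ketamine (5 mg/kg i.m.) and pentobarbital (2–5 mg/kg iv) induction, then N2O 60%/O2 40%/halothane 0.5–1%, ventilated, core temperature 37–38 °C. Twitch of extensor digitorum was recorded after ≥20 min stable baseline. Sequential iv bolus doses from 0.03 to 6.4 mg/kg. Per-animal ED95 came from log-probability regression of dose vs % block. Other lines give the single dose tested with its % block.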

A short description of assay [3]: Time from injection to 95% recovery of the twitch response at the ED95 dose in male Rhesus monkey. The procedure, abridged: as §1
A short description of assay [4]: Selectivity index is changes in heart rate(cv dose) to the suppression of twitch response (ED95) in male Rhesus monkey. In outline: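 Same anesthetized male rhesus preparation, with blood pressure, heart rate and EKG recorded alongside twitch during sequential iv doses up to 6.4 mg/kg. Cardiovascular threshold dose is the dose giving ≥10% change in heart rate or mean arterial pressure. Index = mean threshold dose / mean ED95 (extensor digitorum).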

The mark [5] stands for this setting: Cercopithecidae, read-out: ED95.

For `COc1cc2c(cc1OC)[C@H](c1cc(OC)c(OC)c(OC)c1)[N@@+](C)(CCCOC(=O)CCC(F)(F)C(=O)OCCC[N@+]1(C)CCc3cc(OC)c(OC)cc3[C@H]1Cc1cc(OC)c(OC)c(OC)c1)CC2.[Cl-].[Cl-]`, the Onset in assay [1] is listed as 48 s. In addition, the ED95 in assay [2] (setting [5]) amounted to 0.22 mg/kg. For the same compound, the Duration in assay [3] came to 5.7 min.

Consider `COc1cc2c(cc1OC)[C@@H](c1cc(OC)c(OC)c(OC)c1)[N@+](C)(CCCOC(=O)/C=C(\Cl)C(=O)OCCC[N@+]1(C)CCc3cc(OC)c(OC)c(OC)c3[C@H]1Cc1cc(OC)c(OC)c(OC)c1)CC2.[Cl-].[Cl-]`, for which, in assay [1], the Onset was determined as 113 s. The ED95 in assay [2] (setting [5]) is 0.053 mg/kg. This compound also gave a Selectivity index in assay [4] of 15. In assay [3], this compound had a Duration of 9.9 min.

`COc1cc2c(cc1OC)[C@H](c1cc(OC)c(OC)c(OC)c1)[N@@+](C)(CCCOC(=O)/C=C(\Cl)C(=O)OCCC[N@+]1(C)CCc3cc(OC)c(OC)cc3[C@H]1Cc1cc(OC)c(OC)c(OC)c1)CC2.[Cl-].[Cl-]` (stereo in doubt; 24a/24b) [GANTACURIUM CHLORIDE]: the ED95 in assay [2] was found to be 0.163 mg/kg. This compound also displayed a Selectivity index in assay [4] of 27.

`COc1cc2c(cc1OC)[C@@H](c1cc(OC)c(OC)c(OC)c1)[N@+](C)(CCCOC(=O)/C(Cl)=C/C(=O)OCCC[N@+]1(C)CCc3cc(OC)c(OC)cc3[C@H]1Cc1cc(OC)c(OC)c(OC)c1)CC2.[Cl-].[Cl-]`: the Duration in assay [3] was 3.7 min.

The compound `COc1cc2c(cc1OC)[C@H](c1cc(OC)c(OC)c(OC)c1)[N@@+](C)(CCCOC(=O)CCCCCCCC(=O)OCCC[N@+]1(C)CCc3cc(OC)c(OC)cc3[C@H]1Cc1cc(OC)c(OC)c(OC)c1)CC2.[Cl-].[Cl-]` yielded an Onset in assay [1] of 79 s. Also, the ED95 in assay [2] (setting [5]) was 0.17 mg/kg. The compound also came in with a Selectivity index in assay [4] of 19. In assay [3], the Duration is 9.7 min.

For the compound `COc1cc2c(cc1OC)[C@H](c1ccc(F)c(F)c1)[N@@+](C)(CCCOC(=O)/C=C(\Cl)C(=O)OCCC[N@+]1(C)CCc3cc(OC)c(OC)cc3[C@H]1Cc1cc(OC)c(OC)c(OC)c1)CC2.[Cl-].[Cl-]`, the Onset in assay [1] came out at 72 s. The ED95 in assay [2] (setting [5]) amounted to 0.09 mg/kg. The compound also registered a Selectivity index in assay [4] of 18. The compound further yielded a Duration in assay [3] of 4.7 min.

`COc1cc2c(cc1OC)[C@H](c1cc(OC)c(OC)c(OC)c1)[N@@+](C)(CCCOC(=O)/C=C(\F)C(=O)OCCC[N@+]1(C)CCc3cc(OC)c(OC)c(OC)c3[C@H]1Cc1cc(OC)c(OC)c(OC)c1)CC2.[Cl-].[Cl-]` gave an Onset in assay [1] of 85 s. In assay [2] (setting [5]), the ED95 turned out to be 0.077 mg/kg. The Selectivity index in assay [4] came out at 21. Further, the Duration in assay [3] was determined as 10 min.

In assay [1], `COc1cc2c(cc1OC)[C@@H](Cc1cc(OC)c(OC)c(OC)c1)[N@+](C)(CCCOC(=O)/C(Cl)=C/C(=O)OCCC[N@+]13CCc4cc(OC)c(OC)cc4[C@H]1c1cc(OC)c(OC)cc1CC3)CC2.[Cl-].[Cl-]` came in with an Onset of 94 s. The ED95 in assay [2] (setting [5]) stood at 0.078 mg/kg. The same compound displayed a Selectivity index in assay [4] of 5. Further, the Duration in assay [3] was found to be 5.2 min.

Take `COc1cc2c(cc1OC)C(c1cc(OC)c(OC)c(OC)c1)[N@+](C)(CCCOC(=O)/C=C/C(=O)OCCC[N@+]1(C)CCc3cc(OC)c(OC)cc3[C@H]1c1cc(OC)c(OC)c(OC)c1)CC2.[Cl-].[Cl-]` (stereo not given in full): in assay [1], the Onset was 114 s. For the same compound, the ED95 in assay [2] (setting [5]) amounted to 1.55 mg/kg. This compound also displayed a Selectivity index in assay [4] of 0.65. The Duration in assay [3] amounted to 25.5 min.

For the compound `COc1cc2c(cc1OC)[C@H](c1cc(OC)c(OC)c(OC)c1)[N@@+](C)(CCCOC(=O)CCCCCCCCC(=O)OCCC[N@+]1(C)CCc3cc(OC)c(OC)cc3[C@H]1Cc1cc(OC)c(OC)c(OC)c1)CC2.[Cl-].[Cl-]`, the Onset in assay [1] is on record as 110 s. The ED95 in assay [2] (setting [5]) came to 0.2 mg/kg. This compound also registered a Duration in assay [3] of 13.5 min.

Turning to `COc1cc2c(cc1OC)[C@H](c1cc(OC)c(OC)c(OC)c1)N(CCCOC(=O)/C=C(\Cl)C(=O)OCCC[N@+]1(C)CCc3cc(OC)c(OC)cc3[C@H]1Cc1cc(OC)c(OC)c(OC)c1)CC2.Cl.[Cl-]`, the Onset in assay [1] stood at 38 s. Besides, the ED95 in assay [2] (setting [5]) was 0.87 mg/kg. In assay [3], this compound showed a Duration of 5.4 min.

`COc1cc(CC2c3cc4c(cc3CC[N@@+]2(C)CCCOC(=O)/C(Cl)=C/C(=O)OCCC[N@+]2(C)CCc3cc5c(cc3[C@H]2Cc2cc(OC)c(OC)c(OC)c2)OCO5)OCO4)cc(OC)c1OC.[Cl-].[Cl-]` (stereo not given in full) had an Onset in assay [1] of 27 s. Besides, the ED95 in assay [2] (setting [5]) turned out to be 0.62 mg/kg. In assay [4], this compound registered a Selectivity index of 1.3. Further, the Duration in assay [3] is given as 2.4 min.

In assay [1], `COc1cc2c(cc1OC)[C@H](c1cc(OC)c(OC)c(OC)c1)[N@@+](C)(CCCOC(=O)/C=C(\F)C(=O)OCCC[N@+]1(C)CCc3cc(OC)c(OC)cc3[C@H]1Cc1cc(OC)c(OC)c(OC)c1)CC2.[Cl-].[Cl-]` returned an Onset of 66 s. The ED95 in assay [2] (setting [5]) amounted to 0.137 mg/kg. Moreover, the Selectivity index in assay [4] is given as 37. The Duration in assay [3] is listed as 4.4 min.

In assay [1], `COc1cc2c(cc1OC)[C@H](c1cc(OC)c(OC)c(OC)c1)[N@@+](C)(CCCOC(=O)/C=C(\Cl)C(=O)OCCC[N@+]13CCc4cc(OC)c(OC)c(OC)c4[C@H]1Cc1cc(OC)c(OC)c(OC)c1C3)CC2.[Cl-].[Cl-]` gave an Onset of 28 s. Moreover, the ED95 in assay [2] (setting [5]) was found to be 0.8 mg/kg. The Duration in assay [3] came to 4.5 min.

In assay [1], `COc1cc2c(cc1OC)C(c1cc(OC)c(OC)c(OC)c1)[N@+](C)(CCCOC(=O)/C(Cl)=C/C(=O)OCCC[N@+]1(C)CCc3cc(OC)c(OC)cc3[C@H]1c1cc(OC)c(OC)c(OC)c1)CC2.[Cl-].[Cl-]` (stereo not given in full) showed an Onset of 46 s. In addition, the ED95 in assay [2] (setting [5]) came out at 1.79 mg/kg. The compound also displayed a Selectivity index in assay [4] of 3.6. In addition, the Duration in assay [3] is listed as 5.1 min.

In turn, `COc1cc2c(cc1OC)C(Cc1cc(OC)c(OC)c(OC)c1)[N@+](C)(CCCOC(=O)/C(Cl)=C/C(=O)OCCC[N@+]1(C)CCc3cc(OC)c(OC)cc3[C@H]1Cc1cc(OC)c(OC)c(OC)c1)CC2.[Cl-].[Cl-]` (stereo not given in full) showed an Onset in assay [1] of 96 s. In assay [2] (setting [5]), the ED95 was found to be 0.079 mg/kg. Besides, the Selectivity index in assay [4] is on record as 20. Besides, the Duration in assay [3] came to 7.1 min.

Take `COc1cc2c(cc1OC)[C@H](c1cc(OC)c(OC)c(OC)c1)[N@@+](C)(CCCOC(=O)/C=C(\Cl)C(=O)OCCC[N@@+]1(C)CCc3cc(OC)c(OC)cc3[C@@H]1c1cc(OC)c(OC)c(OC)c1)CC2.[Cl-].[Cl-]`: the Selectivity index in assay [4] came out at 1.5.

For `COc1cc2c(cc1OC)[C@@H](Cc1cc(OC)c(OC)c(OC)c1)[N+](C)(CCCOC(=O)CC/C=C/CCC(=O)OCCC[N+]1(C)CCc3cc(OC)c(OC)cc3[C@H]1Cc1cc(OC)c(OC)c(OC)c1)CC2.[Cl-].[Cl-]` (stereo not given in full) [MIVACURIUM CHLORIDE], the Selectivity index in assay [4] came to 24.

In assay [1], `COc1cc2c(cc1OC)[C@@H](c1cc(OC)c(OC)c(OC)c1)[N@+](C)(CCCOC(=O)/C=C(\Cl)C(=O)OCCC[N@+]1(C)CCc3cc(OC)c(OC)c(OC)c3[C@H]1Cc1cc(OC)c(OC)c(OC)c1)CC2` registered an Onset of 57 s. In addition, in assay [2] (setting [5]), the ED95 was determined as 0.067 mg/kg. For the same compound, in assay [4], the Selectivity index was found to be 24. In assay [3], the Duration was 10 min.

Regarding `COc1cc2c(cc1OC)[C@H](c1cc(OC)c(OC)c(OC)c1)[N@@+](C)(CCCOC(=O)CCCCC(=O)OCCC[N@+]1(C)CCc3cc(OC)c(OC)cc3[C@H]1Cc1cc(OC)c(OC)c(OC)c1)CC2.[Cl-].[Cl-]`, in assay [1], the Onset was 75 s. For the same compound, in assay [2] (setting [5]), the ED95 is 0.136 mg/kg. The compound also yielded a Duration in assay [3] of 13 min.

`COc1cc2c(cc1OC)[C@H](c1cc(OC)c(OC)c(OC)c1)[N@@+](C)(CCCOC(=O)CC(F)(F)C(=O)OCCC[N@+]1(C)CCc3cc(OC)c(OC)c(OC)c3[C@H]1Cc1cc(OC)c(OC)c(OC)c1)CC2.[Cl-].[Cl-]` registered an Onset in assay [1] of 217 s. The ED95 in assay [2] (setting [5]) amounted to 0.04 mg/kg. In assay [4], this compound gave a Selectivity index of 60. The Duration in assay [3] is 14 min.

For the compound `COc1cc2c(cc1OC)[C@H](c1cc(OC)c(OC)c(OC)c1)[N@@+](C)(CCCOC(=O)C(F)(F)CC(=O)OCCC[N@+]1(C)CCc3cc(OC)c(OC)cc3[C@H]1Cc1cc(OC)c(OC)c(OC)c1)CC2.[Cl-].[Cl-]`, the Onset in assay [1] is reported as 26 s. For the same compound, the ED95 in assay [2] (setting [5]) amounted to 0.39 mg/kg. Moreover, the Duration in assay [3] stood at 4.9 min.

With `COc1ccc([C@@H]2c3cc(OC)c(OC)cc3CC[N@@+]2(C)CCCOC(=O)CC(F)(F)C(=O)OCCC[N@+]2(C)CCc3cc(OC)c(OC)cc3[C@H]2Cc2cc(OC)c(OC)c(OC)c2)cc1OC.[Cl-].[Cl-]`, the Onset in assay [1] was 55 s. In addition, the ED95 in assay [2] (setting [5]) was 0.06 mg/kg. The same compound returned a Duration in assay [3] of 3.9 min.

In assay [1], `COc1cc2c(cc1OC)[C@H](c1cc(OC)c(OC)c(OC)c1)[N@@+](C)(CCCOC(=O)CCCCCCC(=O)OCCC[N@+]1(C)CCc3cc(OC)c(OC)cc3[C@H]1Cc1cc(OC)c(OC)c(OC)c1)CC2.[Cl-].[Cl-]` gave an Onset of 117 s. For the same compound, the ED95 in assay [2] (setting [5]) turned out to be 0.067 mg/kg. Further, the Selectivity index in assay [4] is listed as 12. In addition, in assay [3], the Duration stood at 10.9 min.

Consider `COc1cc2c(cc1OC)[C@H](c1cc(OC)c(OC)c(OC)c1)[N@@+](C)(CCCOC(=O)/C=C(\Cl)C(=O)OCCC[N@+]1(C)CCc3cc(OC)c(OC)cc3[C@H]1Cc1cc(OC)c(OC)c(OC)c1)CC2.[Cl-].[Cl-]` (stereo in doubt; 24a) [GANTACURIUM CHLORIDE], for which the ED95 in assay [2] came to 0.063 mg/kg. The same compound had a Selectivity index in assay [4] of 57.
